Laboratory results reported in ChEMBL document CHEMBL1126715, “Synthesis and tissue distribution of (m-[125I]iodobenzyl)trozamicol ([125I]MIBT): potential radioligand for mapping central cholinergic innervation” (J Med Chem, 1993).

Experiments:
Rattus norvegicus [1] = species: Rattus norvegicus; test: Ratio of effect haloperidol on regional distribution between rat brain caudate and cortex; type: ADME, organism-based; conditions: in vivo
Rattus norvegicus [2] = species: Rattus norvegicus; test: Effect of vesamicol on the accumulation in rat heart [0.25 (0.21-0.30)]; type: ADME, organism-based; conditions: in vivo
Summary of the method: (§1)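 Male Wistar rats. Pretreatment at t = 0 was iv vehicle (50% aqueous EtOH) or iv dl-vesamicol (1.01 μmol/kg). At 15 min, iv [125I]tracer (2.0 μCi in 100 μL 50% aqueous EtOH) was given; rats were killed 30 min later. Tissues were weighed and γ-counted, and values expressed as % injected dose/g; n = 4 per group.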

Rattus norvegicus [3] = species: Rattus norvegicus; test: Effect of haloperidol on the regional distribution of compound in the rat brain cortex (n=4) [0.32 (0.29-0.38)]; type: ADME, organism-based, Cerebral cortex; conditions: in vivo
Rattus norvegicus [4] = species: Rattus norvegicus; test: Regional kinetics in the remainder of rat brain at 30 minutes; type: ADME, organism-based; conditions: in vivo, 0.5 h
Summary of the method: (§2)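 Male Wistar rats (n = 4 per time point) under ether received (+)-radiotracer iv (2 μCi in 100 μL 50% aqueous EtOH). They were killed at 30, 120 or 180 min. Brains were partially frozen and dissected into striatum, cerebellum, cortex and remainder. Regions were γ-counted against injected-dose dilutions and expressed as % injected dose/g tissue.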

Rattus norvegicus [5] = species: Rattus norvegicus; test: Ratio of regional kinetics between rat brain caudate and cortex at 120 minutes; type: ADME, organism-based; conditions: in vivo, 2 h
Summary of the method: (§3)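 Male Wistar rats (n = 4/group) under ether anesthesia, iv (+)-[125I]MIBT (2 μCi in 100 μL 50% aqueous EtOH); killed at 30, 120, 180 min. Brains partially frozen, dissected into striatum, cerebellum, cortex and remainder; radioactivity counted, % dose/g vs injected-dose dilutions; caudate/cortex and caudate/cerebellum ratios.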

Rattus norvegicus [6] = species: Rattus norvegicus; test: Tissue distribution in rat spleen after 5 minutes (n=3); type: ADME, organism-based; conditions: in vivo
Summary of the method: (§4)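 Male Wistar rats (200-350 g) under ether, iv [125I]tracer (3-5 μCi in 0.1 mL 50% aqueous EtOH). At 5, 30, 60 or 180 min, blood taken by cardiac puncture and the rat killed by cardiectomy. Organs weighed and γ-counted against 1:100 dilutions of the injected dose; results in % injected dose/g, with range.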

Rattus norvegicus [7] = species: Rattus norvegicus; test: Regional kinetics in the rat cerebellum at 120 minutes; type: ADME, organism-based; conditions: in vivo, 2 h
Summary of the method: (§5)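 Male Wistar rats under ether anaesthesia, iv (+)-[125I]tracer (2 μCi in 100 μL 50% aqueous EtOH); killed at 30, 120 or 180 min. Brains partially frozen and dissected into striatum, cerebellum, cortex and remainder, then counted for radioactivity. Results are % injected dose/g, calculated against counted dilutions of the injected dose.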

Rattus norvegicus [8] = species: Rattus norvegicus; test: Ratio of regional kinetics between rat brain caudate and cerebellum at 120 minutes; type: ADME, organism-based; conditions: in vivo, 2 h; summary of the method: as §3
Rattus norvegicus [9] = species: Rattus norvegicus; test: Tissue distribution in rat brain after 30 minutes (n=3); type: ADME, organism-based; conditions: in vivo, 0.5 h
Summary of the method: (§6)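 Male Wistar rats (200-350 g) under ether anesthesia; radiotracer (3-5 μCi in 0.1 mL 50% aqueous ethanol) given iv. At 5, 30, 60 and 180 min, blood was drawn by cardiac puncture and animals were killed by cardiectomy. Organs were weighed and γ-counted against a 1:100 dilution of the injected dose. Results are given as % injected dose/g tissue; ratios are taken between tissue levels.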

Rattus norvegicus [10] = species: Rattus norvegicus; test: Tissue distribution in rat lung after 60 minutes (n=3); type: ADME, organism-based; conditions: in vivo, 1 h; summary of the method: as §6
Rattus norvegicus [11] = species: Rattus norvegicus; test: Tissue distribution in rat thyroid after 60 minutes (n=3); type: ADME, organism-based, Thyroid gland; conditions: in vivo, 1 h; summary of the method: as §6
Rattus norvegicus [12] = species: Rattus norvegicus; test: Regional kinetics in the remainder of rat brain at 120 minutes; type: ADME, organism-based; conditions: in vivo, 2 h; summary of the method: as §2
Rattus norvegicus [13] = species: Rattus norvegicus; test: Ratio of tissue distribution between rat brain and blood after 30 min; type: ADME, organism-based; conditions: 0.5 h
Summary of the method: (§7)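 Male Wistar rats (200-350 g) under ether anesthesia, iv radiotracer (3-5 μCi in 0.1 mL 50% aqueous ethanol). At 5, 30, 60, 180 min blood taken by cardiac puncture, animal killed by cardiectomy; organs weighed, γ-counted against 1:100 injected-dose dilution; % injected dose/g tissue; brain/blood ratio.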

Rattus norvegicus [14] = species: Rattus norvegicus; test: Regional kinetics in the rat brain cortex at 180 minutes; type: ADME, organism-based; conditions: in vivo, 3 h; summary of the method: as §5
Rattus norvegicus [15] = species: Rattus norvegicus; test: Tissue distribution in rat blood after 60 minutes (n=3); type: ADME, organism-based; conditions: in vivo, 1 h; summary of the method: as §4
Rattus norvegicus [16] = species: Rattus norvegicus; test: Tissue distribution in rat lung after 180 minutes (n=3); type: ADME, organism-based; conditions: in vivo, 3 h; summary of the method: as §4
Rattus norvegicus [17] = species: Rattus norvegicus; test: Tissue distribution in rat blood after 30 minutes (n=3); type: ADME, organism-based; conditions: in vivo, 0.5 h; summary of the method: as §6
Rattus norvegicus [18] = species: Rattus norvegicus; test: Ratio of regional kinetics between rat brain caudate and cerebellum at 30 minutes; type: ADME, organism-based; conditions: in vivo, 0.5 h; summary of the method: as §3
Rattus norvegicus [19] = species: Rattus norvegicus; test: Regional kinetics in the rat brain cortex at 30 minutes; type: ADME, organism-based; conditions: in vivo, 0.5 h; summary of the method: as §5
Rattus norvegicus [20] = species: Rattus norvegicus; test: Tissue distribution in rat spleen after 60 minutes (n=3); type: ADME, organism-based; conditions: in vivo, 1 h; summary of the method: as §6
Rattus norvegicus [21] = species: Rattus norvegicus; test: Tissue distribution in rat gonads after 180 minutes (n=3); type: ADME, organism-based, Gonad; conditions: in vivo, 3 h; summary of the method: as §6
Rattus norvegicus [22] = species: Rattus norvegicus; test: Tissue distribution in rat liver after 60 minutes (n=3); type: ADME, organism-based; conditions: in vivo, 1 h; summary of the method: as §6
Rattus norvegicus [23] = species: Rattus norvegicus; test: Tissue distribution in rat lung after 5 minutes (n=3); type: ADME, organism-based; conditions: in vivo; summary of the method: as §6
Rattus norvegicus [24] = species: Rattus norvegicus; test: Tissue distribution in rat blood after 180 minutes (n=3); type: ADME, organism-based; conditions: in vivo, 3 h; summary of the method: as §6
Rattus norvegicus [25] = species: Rattus norvegicus; test: Effect of 4-aminobenzovesamicol on the regional distribution of compound in the rat brain cortex (n=4) [0.23 (0.19-0.25)]; type: ADME, organism-based; conditions: in vivo
Rattus norvegicus [26] = species: Rattus norvegicus; test: Tissue distribution in rat liver after 5 minutes (n=3); type: ADME, organism-based; conditions: in vivo; summary of the method: as §4
Rattus norvegicus [27] = species: Rattus norvegicus; test: Tissue distribution in rat kidney after 5 minutes (n=3); type: ADME, organism-based; conditions: in vivo; summary of the method: as §6
Rattus norvegicus [28] = species: Rattus norvegicus; test: Ratio of effect 4-aminobenzovesamicol on regional distribution between rat brain caudate and cortex; type: ADME, organism-based; conditions: in vivo
Rattus norvegicus [29] = species: Rattus norvegicus; test: Tissue distribution in rat muscle after 5 minutes (n=3); type: ADME, organism-based; conditions: in vivo; summary of the method: as §6
Rattus norvegicus [30] = species: Rattus norvegicus; test: Effect of haloperidol on the regional distribution of compound in the remainder of rat brain (n=4) [0.33 (0.28-0.40)]; type: ADME, organism-based; conditions: in vivo
Rattus norvegicus [31] = species: Rattus norvegicus; test: Effect of 4-aminobenzovesamicol on the regional distribution of compound in the rat cerebellum (n=4) [0.12 (0.10-0.13)]; type: ADME, organism-based; conditions: in vivo
[32] = Ratio of tissue distribution between rat brain and blood after 5 min; type: ADME, organism-based; conditions: brain and blood; summary of the method: as §7
Rattus norvegicus [33] = species: Rattus norvegicus; test: Effect of vesamicol on the accumulation in rat muscle [0.16 (0.15-0.20)]; type: ADME, organism-based, Muscle tissue; conditions: in vivo; summary of the method: as §1
Rattus norvegicus [34] = species: Rattus norvegicus; test: Tissue distribution in rat thyroid after 5 minutes (n=3); type: ADME, organism-based, Thyroid gland; conditions: in vivo; summary of the method: as §4
Rattus norvegicus [35] = species: Rattus norvegicus; test: Ratio of effect 4-aminobenzovesamicol on regional distribution between rat brain caudate and cerebellum; type: ADME, organism-based; conditions: in vivo
Rattus norvegicus [36] = species: Rattus norvegicus; test: Regional kinetics in the rat brain caudate-putamen at 180 minutes; type: ADME, organism-based; conditions: in vivo, 3 h; summary of the method: as §2
Rattus norvegicus [37] = species: Rattus norvegicus; test: Effect of haloperidol on the regional distribution of compound in the rat brain caudate-putamen (n=4) [0.75 (0.60-0.85)]; type: ADME, organism-based; conditions: in vivo
Rattus norvegicus [38] = species: Rattus norvegicus; test: Effect of vesamicol on the accumulation in rat liver [2.01 (1.65-3.34)]; type: ADME, organism-based; conditions: in vivo
Summary of the method: (§8)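 Male Wistar rats (n = 4/group) given iv vehicle (100 μL 50% aqueous EtOH) or dl-vesamicol (1.01 μmol/kg); 15 min later iv radiotracer (2.0 μCi in 100 μL 50% aqueous EtOH); killed 30 min post-tracer. Blood by cardiac puncture, organs weighed and γ-counted vs 1:100 injected-dose dilution; % dose/g tissue (range); tissue/blood ratios.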

Rattus norvegicus [39] = species: Rattus norvegicus; test: Tissue distribution in rat muscle after 180 minutes (n=3); type: ADME, organism-based; conditions: in vivo, 3 h; summary of the method: as §6
Rattus norvegicus [40] = species: Rattus norvegicus; test: Ratio of regional kinetics between rat brain caudate and cortex at 180 minutes; type: ADME, organism-based; conditions: in vivo, 3 h; summary of the method: as §3
Rattus norvegicus [41] = species: Rattus norvegicus; test: Tissue distribution in rat lung after 30 minutes (n=3); type: ADME, organism-based; conditions: in vivo, 0.5 h; summary of the method: as §6
Rattus norvegicus [42] = species: Rattus norvegicus; test: Effect of vesamicol on the accumulation in rat spleen [0.97 (0.89-1.04)]; type: ADME, organism-based; conditions: in vivo; summary of the method: as §8
Rattus norvegicus [43] = species: Rattus norvegicus; test: Tissue distribution in rat heart after 5 minutes (n=3); type: ADME, organism-based; conditions: in vivo; summary of the method: as §6
Rattus norvegicus [44] = species: Rattus norvegicus; test: Tissue distribution in rat muscle after 30 minutes (n=3); type: ADME, organism-based; conditions: in vivo, 0.5 h; summary of the method: as §4

O[C@@H]1CCN(Cc2cccc([125I])c2)C[C@H]1N1CCC(c2ccccc2)CC1 (stereo in doubt; (+))
Ratio (Rattus norvegicus [1]): 4.82 | Dose/g (Rattus norvegicus [2]): 0.24% | Dose/g (Rattus norvegicus [3]): 0.21% | Dose/g (Rattus norvegicus [4]): 0.59% | Ratio (Rattus norvegicus [5]): 1.68 | Dose/g (Rattus norvegicus [6]): 0.76% | Dose/g (Rattus norvegicus [7]): 0.28% | Ratio (Rattus norvegicus [8]): 2.43 | Dose/g (Rattus norvegicus [9]): 0.36% | Dose/g (Rattus norvegicus [10]): 0.82% | Dose/g (Rattus norvegicus [11]): 4.59% | Dose/g (Rattus norvegicus [12]): 0.4% | Ratio (Rattus norvegicus [13]): 3.18 | Dose/g (Rattus norvegicus [14]): 0.25% | Dose/g (Rattus norvegicus [15]): 0.09% | Dose/g (Rattus norvegicus [16]): 0.39% | Dose/g (Rattus norvegicus [17]): 0.12% | Ratio (Rattus norvegicus [18]): 1.2 | Dose/g (Rattus norvegicus [19]): 0.65% | Dose/g (Rattus norvegicus [20]): 0.86% | Dose/g (Rattus norvegicus [21]): 0.16% | Dose/g (Rattus norvegicus [22]): 1.91% | Dose/g (Rattus norvegicus [23]): 3.67% | Dose/g (Rattus norvegicus [24]): 0.07% | Dose/g (Rattus norvegicus [25]): 0.15% | Dose/g (Rattus norvegicus [26]): 1.6% | Dose/g (Rattus norvegicus [27]): 2.25% | Ratio (Rattus norvegicus [28]): 1.57 | Dose/g (Rattus norvegicus [29]): 0.34% | Dose/g (Rattus norvegicus [30]): 0.17% | Dose/g (Rattus norvegicus [31]): 0.11% | Kp at 5 min [32]: 2.33 | Dose/g (Rattus norvegicus [33]): 0.13% | Dose/g (Rattus norvegicus [34]): 1.6% | Ratio (Rattus norvegicus [35]): 2.07 | Dose/g (Rattus norvegicus [36]): 0.49% | Dose/g (Rattus norvegicus [37]): 0.99% | Dose/g (Rattus norvegicus [38]): 1.93% | Dose/g (Rattus norvegicus [39]): 0.08% | Ratio (Rattus norvegicus [40]): 1.93 | Dose/g (Rattus norvegicus [41]): 1.21% | Dose/g (Rattus norvegicus [42]): 0.97% | Dose/g (Rattus norvegicus [43]): 1.14% | Dose/g (Rattus norvegicus [44]): 0.16%
